In ChEMBL document CHEMBL3046106, “Synthesis and herbicidal activity of diphenyl ether derivatives containing unsaturated carboxylates” (J Agric Food Chem, 2011) one finds Activity data, which are given here for 17 molecules.

Common to all, as to format: functional
Assay [1] deals with Echinochloa crus-galli. The experiment in a line: Herbicidal activity against Echinochloa crus-galli (barnyard grass) at 200 g/hm2 postemergent application after 2 weeks. An outline of the steps:
(§1)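 Seedlings grown 14 days in the greenhouse; plants uniform in size and stage were chosen. Test compound in acetone sprayed post-emergence at a carrier volume equivalent to 187 L/ha. Plants returned to the greenhouse and watered; untreated plants served as control. Each species scored visually two weeks after application on a 0–100 scale (0 no activity, 100 total control).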

For assay [2], the system named is Digitaria sanguinalis. The experiment in a line: Herbicidal activity against Digitaria sanguinalis (hairy crabgrass) at 200 g/hm2 postemergent application after 2 weeks. In short, it runs like this: as §1
Assay [3] relates to Echinochloa crus-galli. The assay is described as follows: Herbicidal activity against Echinochloa crus-galli (barnyard grass) at 1000 g/hm2 postemergent application after 2 weeks. An outline of the steps:
as §1

Assay [4] relates to Digitaria sanguinalis. The experiment in a line: Herbicidal activity against Digitaria sanguinalis (hairy crabgrass) at 40 g/hm2 postemergent application after 2 weeks. In short, it runs like this:
as §1

The test system of assay [5] is Abutilon theophrasti. The experiment in a line: Herbicidal activity against Abutilon theophrasti (velvetleaf) at 1000 g/hm2 postemergent application after 2 weeks. In short, it runs like this:
as §1

Assay [6] has as its system Echinochloa crus-galli. The assay is described as follows: Herbicidal activity against Echinochloa crus-galli (barnyard grass) at 40 g/hm2 postemergent application after 2 weeks. In short, it runs like this: as §1
The subject of assay [7] is Digitaria sanguinalis. The experiment in a line: Herbicidal activity against Digitaria sanguinalis (hairy crabgrass) at 1000 g/hm2 postemergent application after 2 weeks. An outline of the steps:
as §1

Assay [8] has as its system Abutilon theophrasti. The experiment in a line: Herbicidal activity against Abutilon theophrasti (velvetleaf) at 200 g/hm2 postemergent application after 2 weeks. An outline of the steps:
as §1

The subject of assay [9] is Abutilon theophrasti. The assay is described as follows: Herbicidal activity against Abutilon theophrasti (velvetleaf) at 40 g/hm2 postemergent application after 2 weeks. An outline of the steps:
as §1

Consider `C/C(=C\C(=O)OC(C)(C)C)OC(=O)c1cc(Oc2ccc(C(F)(F)F)cc2Cl)ccc1[N+](=O)[O-]`, for which the Activity with Echinochloa crus-galli [1] stood at 30%; in the assay with Digitaria sanguinalis [2], 15%; in the assay on Echinochloa crus-galli [3] it was 45%; in the assay on Digitaria sanguinalis [4], 5%; in the assay with Abutilon theophrasti [5], 75%; in the assay with Echinochloa crus-galli [6], 5%. Moreover, the Activity came out at 40% in the assay with Digitaria sanguinalis [7], 50% with Abutilon theophrasti [8] and 30% in the assay with Abutilon theophrasti [9].

Turning to `COC(=O)/C=C(\C)OC(=O)c1cc(Oc2ccc(C(F)(F)F)cc2Cl)ccc1[N+](=O)[O-]`, the Activity in the assay on Echinochloa crus-galli [1] turned out to be 50%; in the assay with Digitaria sanguinalis [2] it was 80%; with Echinochloa crus-galli [3] it was 80%; in the assay on Digitaria sanguinalis [4] it was 5%; in the assay with Abutilon theophrasti [5] it was 100%; in the assay on Echinochloa crus-galli [6], 15%. Moreover, the Activity with Digitaria sanguinalis [7] came to 95%; in the assay on Abutilon theophrasti [8] it was 75%; with Abutilon theophrasti [9], 25%.

In the case of `CCOC(=O)/C(C)=C(\C)OC(=O)c1cc(Oc2ccc(C(F)(F)F)cc2Cl)ccc1[N+](=O)[O-]`, the Activity in the assay with Echinochloa crus-galli [1] was 15%; in the assay on Digitaria sanguinalis [2] it was 50%; in the assay on Echinochloa crus-galli [3], 25%; in the assay on Digitaria sanguinalis [4] it was 20%; with Abutilon theophrasti [5], 100%; with Echinochloa crus-galli [6], 10%. The results for the Activity in the assay on Digitaria sanguinalis [7], with Abutilon theophrasti [8] and in the assay on Abutilon theophrasti [9] were 55%, 35% and 0%, respectively.

With `CCOC(=O)/C(C)=C(\C)OC(=O)c1cc(Oc2ccc(C(F)(F)F)cc2Cl)ccc1Cl`, the Activity in the assay with Echinochloa crus-galli [1] is 20%; in the assay with Digitaria sanguinalis [2], 25%; in the assay with Echinochloa crus-galli [3], 25%; in the assay with Digitaria sanguinalis [4] it was 0%; in the assay on Abutilon theophrasti [5] it was 100%; in the assay with Echinochloa crus-galli [6], 0%. The figures for the Activity with Digitaria sanguinalis [7], in the assay on Abutilon theophrasti [8] and with Abutilon theophrasti [9] were 30%, 90% and 5%, respectively.

With `CCC/C(=C\C(=O)OCC)OC(=O)c1cc(Oc2ccc(C(F)(F)F)cc2Cl)ccc1[N+](=O)[O-]`, the Activity in the assay with Echinochloa crus-galli [1] is reported as 5%; in the assay with Digitaria sanguinalis [2], 5%; in the assay with Echinochloa crus-galli [3], 35%; with Abutilon theophrasti [5], 0%; with Digitaria sanguinalis [7], 15%; in the assay with Abutilon theophrasti [8], 0%.

As to `CCOC(=O)/C=C(\C)COC(=O)c1cc(Oc2ccc(C(F)(F)F)cc2Cl)ccc1[N+](=O)[O-]`, the Activity worked out at 20% with Echinochloa crus-galli [1]; 10% in the assay with Digitaria sanguinalis [2]; 35% with Echinochloa crus-galli [3]; 10% with Digitaria sanguinalis [4]; 100% in the assay with Abutilon theophrasti [5]; 5% with Echinochloa crus-galli [6]. The figures for the Activity with Digitaria sanguinalis [7], in the assay on Abutilon theophrasti [8] and in the assay with Abutilon theophrasti [9] were 20%, 100% and 90%, respectively.

For `C=C(COC(=O)c1cc(Oc2ccc(C(F)(F)F)cc2Cl)ccc1Cl)C(=O)OCC`, the Activity in the assay with Echinochloa crus-galli [1] amounted to 20%; in the assay on Digitaria sanguinalis [2], 70%; with Echinochloa crus-galli [3] it was 90%; in the assay with Digitaria sanguinalis [4], 40%; with Abutilon theophrasti [5], 100%; in the assay on Echinochloa crus-galli [6], 10%. The values for the Activity in the assay with Digitaria sanguinalis [7], in the assay on Abutilon theophrasti [8] and with Abutilon theophrasti [9] were 95%, 100% and 30%, respectively.

As to `CCOC(=O)/C=C(/OC(=O)c1cc(Oc2ccc(C(F)(F)F)cc2Cl)ccc1[N+](=O)[O-])C(F)(F)F`, the Activity in the assay with Echinochloa crus-galli [1] amounted to 0%; with Digitaria sanguinalis [2], 0%; with Echinochloa crus-galli [3], 35%; in the assay with Abutilon theophrasti [5], 60%; in the assay on Digitaria sanguinalis [7] it was 50%; in the assay with Abutilon theophrasti [8], 0%.

Turning to `C=C(C(=O)OCC)C(C)OC(=O)c1cc(Oc2ccc(C(F)(F)F)cc2Cl)ccc1[N+](=O)[O-]` (stereo not drawn), the Activity in the assay on Echinochloa crus-galli [1] is 20%; with Digitaria sanguinalis [2], 70%; with Echinochloa crus-galli [3] it was 30%; in the assay with Digitaria sanguinalis [4], 25%; in the assay with Abutilon theophrasti [5], 100%; in the assay on Echinochloa crus-galli [6] it was 10%. Besides, the Activity with Digitaria sanguinalis [7] is recorded as 90%; with Abutilon theophrasti [8], 50%; with Abutilon theophrasti [9], 5%.

For `C=CCOC(=O)/C=C(\C)OC(=O)c1cc(Oc2ccc(C(F)(F)F)cc2Cl)ccc1[N+](=O)[O-]`, the Activity in the assay with Echinochloa crus-galli [1] was 5%; with Digitaria sanguinalis [2], 5%; in the assay on Echinochloa crus-galli [3], 25%; with Abutilon theophrasti [5] it was 40%; in the assay with Digitaria sanguinalis [7], 35%; with Abutilon theophrasti [8], 0%.

As to `C=C(COC(=O)c1cc(Oc2ccc(C(F)(F)F)cc2Cl)ccc1Cl)C(=O)OCCC`, the Activity in the assay with Echinochloa crus-galli [1] was 10%; in the assay on Digitaria sanguinalis [2], 30%; in the assay on Echinochloa crus-galli [3], 75%; in the assay on Digitaria sanguinalis [4], 10%; with Abutilon theophrasti [5], 100%; in the assay on Echinochloa crus-galli [6], 5%. Also, the Activity with Digitaria sanguinalis [7] worked out at 35%; in the assay on Abutilon theophrasti [8], 100%; in the assay with Abutilon theophrasti [9], 20%.

`CCOC(=O)/C=C(\C)OC(=O)c1cc(Oc2ccc(C(F)(F)F)cc2Cl)ccc1[N+](=O)[O-]`: the Activity in the assay on Echinochloa crus-galli [1] worked out at 40%; with Digitaria sanguinalis [2] it was 90%; with Echinochloa crus-galli [3] it was 60%; in the assay with Digitaria sanguinalis [4], 80%; in the assay on Abutilon theophrasti [5] it was 100%; in the assay with Echinochloa crus-galli [6], 10%. Also, the Activity with Digitaria sanguinalis [7] turned out to be 98%; in the assay on Abutilon theophrasti [8] it was 85%; with Abutilon theophrasti [9], 10%.

`CC/C(=C\C(=O)OC)OC(=O)c1cc(Oc2ccc(C(F)(F)F)cc2Cl)ccc1[N+](=O)[O-]`: the Activity is given as 0% in the assay on Echinochloa crus-galli [1]; 5% in the assay with Digitaria sanguinalis [2]; 35% with Echinochloa crus-galli [3]; 10% with Abutilon theophrasti [5]; 15% with Digitaria sanguinalis [7]; 0% in the assay on Abutilon theophrasti [8].

For `CCOC(=O)/C=C/COC(=O)c1cc(Oc2ccc(C(F)(F)F)cc2Cl)ccc1Cl`, the Activity in the assay with Echinochloa crus-galli [1] is reported as 45%; in the assay with Digitaria sanguinalis [2], 30%; with Echinochloa crus-galli [3], 85%; with Digitaria sanguinalis [4] it was 20%; in the assay with Abutilon theophrasti [5], 100%; in the assay on Echinochloa crus-galli [6], 15%. For the same molecule, the figures for the Activity in the assay on Digitaria sanguinalis [7], in the assay with Abutilon theophrasti [8] and in the assay on Abutilon theophrasti [9] were 70%, 100% and 98%, respectively.

Turning to `C=C(C(=O)OCC)C(C)OC(=O)c1cc(Oc2ccc(C(F)(F)F)cc2Cl)ccc1Cl` (stereo not drawn), the Activity is 20% in the assay on Echinochloa crus-galli [1]; 35% in the assay with Digitaria sanguinalis [2]; 95% with Echinochloa crus-galli [3]; 0% with Digitaria sanguinalis [4]; 100% in the assay with Abutilon theophrasti [5]; 0% in the assay with Echinochloa crus-galli [6]. The Activity in the assay with Digitaria sanguinalis [7] is listed as 40%; in the assay with Abutilon theophrasti [8] it was 75%; in the assay with Abutilon theophrasti [9], 5%.

`CCOC(=O)/C=C(\C)OC(=O)c1cc(Oc2ccc(C(F)(F)F)cc2Cl)ccc1Cl`: the Activity with Echinochloa crus-galli [1] came to 20%; in the assay with Digitaria sanguinalis [2] it was 20%; with Echinochloa crus-galli [3], 95%; in the assay with Digitaria sanguinalis [4] it was 10%; with Echinochloa crus-galli [6], 0%; with Digitaria sanguinalis [7], 25%.

With `C=C(COC(=O)c1cc(Oc2ccc(C(F)(F)F)cc2Cl)ccc1Cl)C(=O)OC`, the Activity with Echinochloa crus-galli [1] came to 15%; with Digitaria sanguinalis [2], 25%; with Echinochloa crus-galli [3], 75%; in the assay with Digitaria sanguinalis [4] it was 10%; with Abutilon theophrasti [5], 100%; in the assay on Echinochloa crus-galli [6] it was 5%. The results for the Activity with Digitaria sanguinalis [7], with Abutilon theophrasti [8] and in the assay on Abutilon theophrasti [9] were 30%, 98% and 10%, respectively.
